Active and inactive are the calls of the source.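 The calls were made as follows, unless noted: active = viability at or below 30% in both replicate assays; inconclusive = viability at or below 30% in just one of the two assays; inactive = the rest.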
How the values were obtained:
[1] = Her2 expression decrease, cell viability multiplex – SKBR3 breast tumor cells, AlphaScreen, ATP viability, primary screen (AID 461;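 active = Her2 level under about 52% in both replicate screens, with viability over 70% of control, limit read from the data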;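 as to Her2 level: lower value means less Her2 protein in the cells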;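 as to viability: percent of carrier control wells set as 100% viability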); conditions: SKBR3 Her2 protein level, 18-24 h, measured here: SKBR3 viability, ATP luminescence, at 10 µM
[2] = molecular target: Receptor tyrosine-protein kinase erbB-2 (Homo sapiens) (UniProt P04626); test: as above; conditions: 18-24 h, at 10 µM, stronger effect = lower value
[3] = reduced viability of SK-BR-3 breast cancer cells – cell-based, 24 h, human, pilot screen (AID 572;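 active = viability at or below 10% of carrier control in both of two separate runs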;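 also: compound exposure lasted between 18 and 24 h rather than exactly 24 h; 100% = carrier-treated control wells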); conditions: SK-BR-3 viability, CellTiter-Glo luminescence, at 10 µM, stronger effect = lower value
[4] = HUVEC growth inhibition – cell-based, human, primary screen (AID 575); conditions: HUVEC proliferation, CellTiter-Glo luminescence, 72 h; at 10 µM; stronger effect = lower value;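 also: 100% = median of untreated cell wells with 0.1% DMSO on each plate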
Outline: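 Material: primary human umbilical vein endothelial cells / Schedule: 72 h exposure, 37 °C, 5% CO2, 30 min RT equilibration / Signal: ATP-based CellTiter-Glo luminescent read / Read-out basis: percent of median DMSO-control luminescence / Control set: 32 DMSO-only cell-control wells (high), 32 MePR drug-control wells (low) per plate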

[5] = H69AR cell proliferation blockers – human, duplicate replicates, primary screen (AID 580;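 active = viability at or under a set limit in both replicates, limit being median viability minus 3 SD, cut at about 48% in these data, passing the limit was not always enough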;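 also: 100% = mean luminescence of untreated wells and 0% = no signal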); conditions: H69AR lung tumor cells viability, ATP luminescence, 72 h; at 10 µM; stronger effect = lower value
[6] = MRP1 drug-resistance reversers in H69AR cells – cell-based, doxorubicin co-treatment, pilot screen (AID 601;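 active = viability loss from added drug above about 55%, and viability with drug at most 40%, in both replicates, limit read from the data, passing the limit was not always enough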); conditions: CellTiter-Glo, 72 h, at 10 µM; for differential viability (reversal): stronger effect = higher value
[7] = yeast transport mutant growth inhibition pilot in 384-well plates, post-Golgi transport modulator project (AID 636; in the data active = inhibition above about 31%); conditions: absorbance 615 nm, about 18 h, stronger effect = higher value
[8] = growth suppression of yeast trafficking mutant, preliminary HTS, modulators of trafficking downstream of Golgi apparatus project, 1536-format plate, OD 615 nm (AID 637; in the data active = inhibition above about 30%); conditions: yeast transport mutant growth, absorbance 615 nm, 18 h; stronger effect = higher value
[9] = H69AR cells + 2 uM doxorubicin, measured here: viability with 2 uM doxorubicin, stronger effect = lower value
[10] = H69AR cells, compound alone cytotoxicity

Sequence of Receptor tyrosine-protein kinase erbB-2 (Homo sapiens) (P04626 whole entry, looked up): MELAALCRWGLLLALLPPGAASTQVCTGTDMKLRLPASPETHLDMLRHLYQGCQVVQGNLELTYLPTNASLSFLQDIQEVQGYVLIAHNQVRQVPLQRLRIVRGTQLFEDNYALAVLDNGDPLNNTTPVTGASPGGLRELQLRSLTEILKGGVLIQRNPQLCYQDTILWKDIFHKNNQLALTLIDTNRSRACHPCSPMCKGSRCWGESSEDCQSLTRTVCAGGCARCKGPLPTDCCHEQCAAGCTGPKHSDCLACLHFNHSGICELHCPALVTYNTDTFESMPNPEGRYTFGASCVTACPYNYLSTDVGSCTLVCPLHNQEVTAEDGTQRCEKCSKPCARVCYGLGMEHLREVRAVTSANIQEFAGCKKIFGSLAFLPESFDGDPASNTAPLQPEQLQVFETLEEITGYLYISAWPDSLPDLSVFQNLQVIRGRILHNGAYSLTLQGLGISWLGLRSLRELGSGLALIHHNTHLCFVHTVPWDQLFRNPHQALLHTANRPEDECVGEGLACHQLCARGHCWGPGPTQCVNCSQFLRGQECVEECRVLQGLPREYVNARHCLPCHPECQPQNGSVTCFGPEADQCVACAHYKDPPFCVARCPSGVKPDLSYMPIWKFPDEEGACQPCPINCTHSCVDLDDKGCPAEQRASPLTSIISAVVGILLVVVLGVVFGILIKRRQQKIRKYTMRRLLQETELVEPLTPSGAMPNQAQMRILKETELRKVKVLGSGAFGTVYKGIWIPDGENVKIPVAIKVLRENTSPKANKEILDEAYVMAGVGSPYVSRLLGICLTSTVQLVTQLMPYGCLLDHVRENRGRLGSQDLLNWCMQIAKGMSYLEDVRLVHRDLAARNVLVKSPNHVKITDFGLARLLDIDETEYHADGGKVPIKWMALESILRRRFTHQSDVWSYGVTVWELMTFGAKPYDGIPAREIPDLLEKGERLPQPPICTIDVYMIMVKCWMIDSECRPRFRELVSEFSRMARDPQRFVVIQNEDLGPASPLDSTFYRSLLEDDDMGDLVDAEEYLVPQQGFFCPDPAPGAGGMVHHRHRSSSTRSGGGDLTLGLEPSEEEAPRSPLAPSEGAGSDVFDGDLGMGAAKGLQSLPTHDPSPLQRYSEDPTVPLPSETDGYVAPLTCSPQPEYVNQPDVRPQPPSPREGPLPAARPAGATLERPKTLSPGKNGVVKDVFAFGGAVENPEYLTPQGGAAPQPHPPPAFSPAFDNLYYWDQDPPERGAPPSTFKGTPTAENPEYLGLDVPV

Structure (SMILES) | viability [1] | Her2 level [2] | viability [3] | viability [4] | viability [5] | differential viability (reversal) ([6]; H69AR cells + 2 uM doxorubicin) | viability [6, 9] | viability [6, 10] | inhibition [7] | inhibition [8]
COc1cccc(C(c2nnnn2CCc2ccccc2)N2CCN(c3ccccc3)CC2)c1OC (stereo not given) | 91% | 88% (inactive) | 91% (inactive) | 109% (inactive) | 83.1% (inactive) | -7.96% (inactive) | 91% | 83.1% | 13.1% (inactive) | -1.13% (inactive)
c1ccc2ncc(-n3cnnn3)cc2c1 | 99.5% | 105% (inactive) | 99.5% (inactive) | 83.2% (inactive) | 94% (inactive) | 6.05% (inactive) | 87.9% | 94% | -3.24% (inactive) | 5.74% (inactive)
COc1ccc(-c2cc(C(=O)N3CCN(Cc4ccccc4)CC3)no2)cc1OC | 99% | 64.5% (inactive) | 99% (inactive) | 81.5% (inactive) | 98.5% (inactive) | 20.8% (inactive) | 77.8% | 98.5% | -5.68% (inactive) | 9% (inactive)
O=C(CSc1ncnc2c1oc1ccccc12)Nc1ccccc1C(F)(F)F | 118% | 126% (inactive) | 118% (inactive) | 86.8% (inactive) | 95.8% (inactive) | 8.15% (inactive) | 87.6% | 95.8% | -5.6% (inactive) | -2% (inactive)
O=c1ccc2cc3c([nH]c4ccc(Br)cc43)oc-2c1O | 146% | 87% (inactive) | 146% (inactive) | 91.7% (inactive) | 78.3% (inactive) | -3.78% (inactive) | 82.1% | 78.3% | -4.16% (inactive) | -3.81% (inactive)
CC1C=CC(C)C(C(=O)O)C1C(=O)O (stereo not given) | 103% | 93% (inactive) | 103% (inactive) | 97.6% (inactive) | 93% (inactive) | -5.29% (inactive) | 98.3% | 93% | -0.65% (inactive) | -5.67% (inactive)
COc1ccccc1N1CCN(C(=O)CCNS(=O)(=O)c2ccc3c(c2)CCC(=O)N3)CC1 | 89% | 81.5% (inactive) | 89% (inactive) | 106% (inactive) | 89.8% (inactive) | -0.605% (inactive) | 90.4% | 89.8% | -4.53% (inactive) | 2.62% (inactive)
CC(C)C(NC(=O)OCc1ccccc1)C(=O)OCC(=O)NCc1ccco1 (stereo not given) | 100% | 108% (inactive) | 100% (inactive) | 86.2% (inactive) | 85.3% (inactive) | 7.68% (inactive) | 77.6% | 85.3% | -1.18% (inactive) | -11.3% (inactive)
COC(=O)c1ccccc1NC(=O)c1noc2c1CCC2 | 93% | 83.5% (inactive) | 93% (inactive) | 86.7% (inactive) | 74.8% (inactive) | -4.56% (inactive) | 79.4% | 74.8% | -7.37% (inactive) | 2.55% (inactive)
CCCOc1ccc(N2C(=O)C3ON(c4ccccc4)C(c4ccc(O)c(OC)c4)C3C2=O)cc1 (stereo not given) | 106% | 100% (inactive) | 106% (inactive) | 71.6% (inactive) | 93.8% (inactive) | 10.6% (inactive) | 83.3% | 93.8% | -3.03% (inactive) | 3.55% (inactive)
CC(C)Cn1c(=O)c(C2=NS(=O)(=O)c3ccccc3N2)c(O)c2ccccc21 | 118% | 86.5% (inactive) | 118% (inactive) | 97% (inactive) | 98.1% (inactive) | -0.935% (inactive) | 99% | 98.1% | -2.21% (inactive) | 1.8% (inactive)
COc1ccc2c(c1)cc(C(=O)O)n2C | 92.5% | 73% (inactive) | 92.5% (inactive) | 102% (inactive) | 98.7% (inactive) | 8.84% (inactive) | 89.9% | 98.7% | -5.39% (inactive) | -5.67% (inactive)
C=CCn1c(SCC(=O)c2ccc(OC)cc2)nnc1C(C)NC(=O)c1cccs1 (stereo not given) | 102% | 88.5% (inactive) | 102% (inactive) | 90.9% (inactive) | 87% (inactive) | -5.4% (inactive) | 92.4% | 87% | -0.26% (inactive) | 7.67% (inactive)
COc1ccc(Oc2nc(Oc3ccc(OC)cc3)nc(Oc3ccc(OC)cc3)n2)cc1 | 104% | 102% (inactive) | 104% (inactive) | 95.6% (inactive) | 94.6% (inactive) | 6.92% (inactive) | 87.7% | 94.6% | -0.93% (inactive) | -5.81% (inactive)

Reference: PubChem BioAssay
